Key:
TLR2 [1] = target: T1, TLR2 (Homo sapiens, UniProt O60603); assay: Test of compounds as TLR2 receptor antagonists; type: cell-based
Target sequence in this assay (O60603 21-784): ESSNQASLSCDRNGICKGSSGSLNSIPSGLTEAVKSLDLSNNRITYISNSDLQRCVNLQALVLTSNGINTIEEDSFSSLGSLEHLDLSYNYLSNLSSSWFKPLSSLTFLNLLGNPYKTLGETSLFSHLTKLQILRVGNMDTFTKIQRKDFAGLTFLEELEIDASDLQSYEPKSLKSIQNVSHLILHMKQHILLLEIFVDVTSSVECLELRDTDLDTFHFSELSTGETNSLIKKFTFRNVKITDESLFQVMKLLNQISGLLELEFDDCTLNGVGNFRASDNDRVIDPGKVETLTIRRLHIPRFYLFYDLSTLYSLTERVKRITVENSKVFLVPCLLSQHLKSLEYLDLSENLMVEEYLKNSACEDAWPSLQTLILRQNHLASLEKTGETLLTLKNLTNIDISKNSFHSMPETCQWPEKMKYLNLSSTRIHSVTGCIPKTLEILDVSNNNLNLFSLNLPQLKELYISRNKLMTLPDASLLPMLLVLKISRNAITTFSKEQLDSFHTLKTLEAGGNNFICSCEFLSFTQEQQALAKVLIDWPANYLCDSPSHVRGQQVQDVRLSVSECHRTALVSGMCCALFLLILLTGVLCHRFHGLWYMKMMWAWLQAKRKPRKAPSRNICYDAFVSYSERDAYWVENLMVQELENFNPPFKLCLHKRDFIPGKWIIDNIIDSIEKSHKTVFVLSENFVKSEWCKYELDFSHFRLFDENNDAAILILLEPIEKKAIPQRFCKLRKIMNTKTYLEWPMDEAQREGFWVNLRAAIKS

TLR2 [2] = target: T1, TLR2; assay: NF-κB induction; type: cell-based
Summary of the method: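 HEK293 cells stably transfected with TLR2, MD2, CD14 and a secreted alkaline phosphatase (sAP) reporter under NF-κB/AP-1 promoters. Cells were kept in selection medium with zeocin and normocin. They were grown in 384-well plates to confluency, then given graded concentrations of stimuli. Supernatant sAP, taken as proportional to NF-κB induction, was read at 620 nm with an alkaline phosphatase-specific chromogen in detection medium.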
Target sequence in this assay (O60603 21-784): as above
Target sequence in this assay (Q9Y2C9 32-796 partner): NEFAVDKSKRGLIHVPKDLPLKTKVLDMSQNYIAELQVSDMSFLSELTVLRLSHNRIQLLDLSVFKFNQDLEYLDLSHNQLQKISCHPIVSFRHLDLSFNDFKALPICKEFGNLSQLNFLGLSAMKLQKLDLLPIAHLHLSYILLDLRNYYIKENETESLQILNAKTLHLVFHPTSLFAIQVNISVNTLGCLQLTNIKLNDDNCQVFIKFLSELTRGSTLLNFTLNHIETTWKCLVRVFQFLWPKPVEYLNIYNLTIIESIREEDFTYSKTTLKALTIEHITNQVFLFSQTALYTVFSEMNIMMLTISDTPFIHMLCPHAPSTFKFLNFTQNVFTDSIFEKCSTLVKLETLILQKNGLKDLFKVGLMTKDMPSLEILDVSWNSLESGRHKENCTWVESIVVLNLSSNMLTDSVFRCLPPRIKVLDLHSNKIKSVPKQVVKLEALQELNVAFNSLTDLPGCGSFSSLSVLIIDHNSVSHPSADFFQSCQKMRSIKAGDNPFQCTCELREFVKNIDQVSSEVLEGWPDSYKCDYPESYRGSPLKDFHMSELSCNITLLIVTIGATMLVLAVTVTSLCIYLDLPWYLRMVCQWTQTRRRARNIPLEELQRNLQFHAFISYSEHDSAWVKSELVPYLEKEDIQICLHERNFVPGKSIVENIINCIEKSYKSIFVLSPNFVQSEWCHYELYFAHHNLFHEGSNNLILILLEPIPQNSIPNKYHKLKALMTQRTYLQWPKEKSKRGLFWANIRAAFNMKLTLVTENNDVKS

murine cells = settings: cited from earlier work
rabbits = assay: Fever response / acute toxicity in rabbits; type: in vivo, rabbit; settings: dose of 100 ng/kg, manuscript in preparation
[3] = system: patients with inoperable carcinoma of the pancreas; settings: single intraoperative 20–30 μg intratumoral injection; cited from earlier work

Compound | Activity as TLR2 receptor antagonist (TLR2 [1]) | TLR2 agonistic activity (in words) (TLR2 [2]; human TLR2 reporter gene assay) | further results
CCCCCCCCCCCCCCCC(=O)OC[C@H](COCC(N)C(=O)N[C@H](CO)C(=O)OC)OC(=O)CCCCCCCCCCCCCCC (stereo partly drawn) [Compound 21b, (S)-3-(2-amino-3-((R)-3-hydroxy-1-methoxy-1-oxopropan-2-ylamino)-3-oxopropoxy)propane-1,2-diyl dipalmitate] | inactive |  | TLR2 agonistic activity (in words) (TLR2 [2]; at the highest concentration tested): inactive
lipopolysaccharide [LPS] |  |  | Secretion of chemokines (murine cells): potently induced the secretion of a similar pattern of chemokines; Fever response (rabbits): robust fever response
CCCCCCCCCCCCCCCC(=O)NC[C@H](CSC[C@H](N)C(=O)N[C@@H](CO)C(=O)OC)NC(=O)CCCCCCCCCCCCCCC [Compound 45, (S)-methyl 2-((R)-2-amino-3-((R)-2,3-dipalmitamidopropylthio)-propanamido)-3-hydroxypropanoate] | inactive | completely inactive | 
MALP-2 |  |  | Efficacy (survival) [3]: efficacious in prolonging survival; Tolerability [3]: well-tolerated
CCCCCCCCCCCCCCCC(=O)OC[C@H](CSC[C@H](N)C(=O)OC)OC(=O)CCCCCCCCCCCCCCC [Compound 11, (R)-3-((R)-2-amino-3-methoxy-3-oxopropylthio)propane-1,2-diyl dipalmitate] |  | weakly TLR2-agonistic | 
CCCCCCCCCCCCCCCC(=O)N[C@H](COC(=O)CCCCCCCCCCCCCCC)CSC[C@H](N)C(=O)N[C@@H](CO)C(=O)OC.O=C(O)C(F)(F)F [Compound 37, (R)-3-((R)-2-amino-3-((S)-3-hydroxy-1-methoxy-1-oxopropan-2-ylamino)-3-oxopropylthio)-2-palmitamidopropyl palmitate] | inactive | partially active | TLR2 agonistic activity relative to reference lipopeptide PAM2CSK4 (TLR2 [2]; compared with PAM2CSK4): weaker by about three orders of magnitude
CCCCCCCCCCCCCCCCOC[C@H](CSC[C@H](N)C(=O)N[C@@H](CO)C(=O)OC)OCCCCCCCCCCCCCCCC [Compound 28, (S)-methyl 2-((R)-2-amino-3-((R)-2,3-bis(hexadecyloxy)propylthio)propanamido)-3-hydroxypropanoate] | inactive | entirely inactive | 
CCCCCCCCCCCCCCCC(=O)OC[C@H](COCC(N)C(=O)N[C@@H](CO)C(=O)OC)OC(=O)CCCCCCCCCCCCCCC (stereo partly drawn) [Compound 21a, (S)-3-(2-amino-3-((S)-3-hydroxy-1-methoxy-1-oxopropan-2-ylamino)-3-oxopropoxy)propane-1,2-diyl dipalmitate] | inactive |  | 
CCCCCCCCCCCCCCCC(=O)OC[C@@H](CSCCNC(=O)[C@H](N)CO)OC(=O)CCCCCCCCCCCCCCC [Compound 8b, (S)-3-(2-((R)-2-amino-3-hydroxypropanamido)ethylthio)propane-1,2-diyl dipalmitate] |  | only 8a was active | 
CCCCCCCCCCCCCCCC(=O)OC[C@H](CSCCN)OC(=O)CCCCCCCCCCCCCCC [Compound 6a, (R)-3-(2-aminoethylthio)propane-1,2-diyl dipalmitate] | inactive | weakly active | IC50 (TLR2 [2]): 1000 nM
CCCCCCCCCCCCCCCC(=O)OC[C@@H](CSCCN)OC(=O)CCCCCCCCCCCCCCC [Compound 6b, (S)-3-(2-aminoethylthio)propane-1,2-diyl dipalmitate] | inactive | completely inactive | 
